Most compounds without a hit are left out; they make up all but 1.6% or so of the library.
C8 TRAIL sens: viability loss with TRAIL in NB7+C8 cells, primary screen, TRAIL sensitizer project, cell-based, ATPlite luminescence | 360,000 compounds, 1% hits | AID 624354, 2012 | inhibition (viability loss, TRAIL sensitization), % at 10 µM;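 active = compounds causing at least 50% loss of cell viability in the single-dose screen, relative to plate controls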
PPC-1+TRAIL kill: compounds killing PPC-1 cancer cells with TRAIL present, primary screen, TRAIL potentiator project, ATPLite luminescence, uHTS. PPC-1 cells + TRAIL, ATPLite viability luminescence. cell killing (% activity), % at 4 µM or 5 µM. 220,000 compounds, 0.41% hits. AID 1443, 2008;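 active = cell killing above 50% in the first pass at 4 µM, then a duplicate retest at 5 µM averaging 50% or more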;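 note: plate controls were cells with TRAIL plus DMSO for no effect and medium-only wells lacking cells for full effect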
FLuc inhib CS: firefly luciferase enzyme inhibitors, primary screen, artefact control for luciferase-based inhibitor screens, biochemical, luminescence, ATPLite; Luciferin 4-monooxygenase (Photinus pyralis), P08659; 10 min; inhibition, % at 10 µM; 200,000 compounds, 1.5% hits; AID 1006, 2008;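 active = inhibition above about 50% when tested at 10 µM, limit read from the data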
Target sequence (P08659 whole entry, looked up): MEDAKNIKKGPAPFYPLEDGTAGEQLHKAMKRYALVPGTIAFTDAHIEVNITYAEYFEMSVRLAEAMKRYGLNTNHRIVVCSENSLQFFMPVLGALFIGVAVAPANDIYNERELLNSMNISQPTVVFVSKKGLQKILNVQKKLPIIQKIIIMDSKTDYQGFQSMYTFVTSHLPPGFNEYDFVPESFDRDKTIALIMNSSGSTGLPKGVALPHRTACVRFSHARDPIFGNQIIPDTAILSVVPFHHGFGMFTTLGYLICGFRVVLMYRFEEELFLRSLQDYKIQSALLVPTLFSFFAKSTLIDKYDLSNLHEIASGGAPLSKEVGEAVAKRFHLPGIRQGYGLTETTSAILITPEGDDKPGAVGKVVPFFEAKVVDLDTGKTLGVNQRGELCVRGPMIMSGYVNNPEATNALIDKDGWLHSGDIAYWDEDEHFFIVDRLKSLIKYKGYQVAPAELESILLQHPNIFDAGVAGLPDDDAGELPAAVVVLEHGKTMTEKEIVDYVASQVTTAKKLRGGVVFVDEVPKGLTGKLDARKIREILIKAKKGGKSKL
FLuc stim CS: FLuc activators, initial screening, artefact control for FLuc-dependent activation tests, biochemical, ATPlite luminescence; Luciferin 4-monooxygenase (Photinus pyralis), P08659; ATPlite luciferase biochemical, 10 min; 0 = ATP-free wells, 1 = DMSO control; activation factor at 10 µM; 200,000 tested, under 10 active;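 active = luciferase activation factor, scaled between plate controls, of at least 2 with compound at 10 µM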
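System: cell-free luciferase reagent; medium: PBS as buffer for the ATP substrate; doses: test compounds dosed from 2 mM stocks in 100% DMSO; incubation: 10 min, room temperature; measured by: luminescence from luciferase reaction; read-out: luciferase activation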
PPC1 cytotox: cytotoxicity in PPC-1 cells, confirmation, cytotoxicity control for TRAIL apoptosis potentiator project, cell-based, ATP content luminescence; shares compounds with PPC-1+TRAIL kill; PPC-1 viability, ATPlite luminescence, overnight; cytotoxicity, % at 5 µM; 1,200 compounds, 50% hits;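 active = reconfirmed compounds whose average cytotoxicity reaches 50% or more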;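 note: 0% = DMSO-treated cells and 100% = wells holding medium but no cells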
* = called active by the depositor; / = no result shown.

SMILES | C8 TRAIL sens | PPC-1+TRAIL kill | FLuc inhib CS | FLuc stim CS | PPC1 cytotox
COc1ccccc1-c1nnc(NC(=O)C(C)Sc2nncn2C)s1 (configuration not stated) | 6 | 1 | 32 | 0.7 | /
CCC(C)NS(=O)(=O)c1ccc(OCC(=O)NCc2ccccn2)cc1 (configuration not stated) | -5 | 15 | -4 | 1 | /
C=CCN1C(=O)/C(=C\c2ccc(Oc3nc(N4CCOCC4)nc(N4CCOCC4)n3)c(OC)c2)SC1=S | 1 | / | -4 | 1 | /
O=Nc1c2cc(-c3ccccc3)[nH]nc-2c2ccccc12 | 72* | 74* | 87* | 0.1 | 75*
Cc1ccc2c(c1)C1CN(C)CCC1N2C(=O)COc1ccc(N(C)C(=O)C(C)(C)C)cc1 (configuration not stated) | -3 | -7 | -6 | 1.1 | /
Cc1cc(C)cc(C(=O)Nc2nnc(SCC(=O)N3CCCc4ccccc43)s2)c1 | 8 | 18 | 1 | 1 | /
Nc1c(C(=O)NCCN2CCOCC2)c2nc3ccccc3nc2n1CCc1ccccc1F | 16 | -7 | -10 | 1.1 | 17
COc1ccc2nc(Cl)c(/C=N/Nc3ccccn3)cc2c1 | 67* | 66* | 79* | 0.2 | 65*
CS(=O)(=O)c1ccc(C(=O)OCC(=O)NC23CC4CC(CC(C4)C2)C3)cc1[N+](=O)[O-] | -5 | -8 | -16 | 1.2 | -10
COc1ccc2c(c1)nc(N)n2Cc1ccccc1 | 1 | 8 | -4 | 1 | /
Cc1ccc(CN2CC(N3CCN(C)CC3)CS2(=O)=O)cc1 (configuration not stated) | -9 | / | / | / | /
O=C(Nc1cc2nn(-c3ccccc3)nc2cc1Cl)c1ccco1 | 24 | 12 | 7 | 0.9 | /
O=C(Nc1nnc(SCC(=O)N2CCOCC2)s1)c1ccccc1Cl | 69* | 58* | 85* | 0.2 | 56*
COc1ccc(Cl)cc1-c1nc(SCC(=O)N(C)CCC#N)n[nH]1 | -5 | -10 | -4 | 1 | -10
CCOC(=O)C1(C#N)Cc2ccccc2C1 | 6 | / | / | / | /
O=C(COC(=O)c1cc(=O)[nH]c2ccccc12)NCCc1ccccc1 | -4 | / | / | / | /
NC(=O)c1ccccc1N/C=C/C(=O)c1ccco1 | 12 | 19 | 40 | 0.6 | /
CCOC(=O)C1CCN(c2ncnc3c2cnn3-c2ccc(Cl)cc2)CC1 | 35 | 25 | 1 | 1 | /
COc1ccc(-c2nsc3c(N4CCCCC4C)ncnc23)cc1 (configuration not stated) | 78* | 77* | 91* | 0.1 | 79*
O=C(N/N=C/c1ccc(Cl)cc1)c1n[nH]c2c1CCCC2 | 32 | 4 | / | / | /
COc1ccc(-c2nsc3c(N4CCCCC4)ncnc23)cc1 | 85* | 79* | 89* | 0.1 | 78*
Cc1ccc(NC(=O)CCC(=O)NNC(=O)c2ccccc2[N+](=O)[O-])c(C)c1 | -2 | -10 | -6 | 1.1 | -7
CCCCCCCCn1ccc(=N)cc1 | 30 | 31 | / | / | /
COc1ccc(N2CCN(C(=O)CCc3nnc4ccc(N5CCCC5)nn34)CC2)cc1 | -3 | / | / | / | /
CCc1sc(C(=O)N2CCc3ccccc32)cc1C | 56* | 26 | 63* | 0.4 | 31
SMILES | C8 TRAIL sens | PPC-1+TRAIL kill | FLuc inhib CS | FLuc stim CS | PPC1 cytotox
COc1cc(N=Nc2ccc(C)cc2S(N)(=O)=O)c(C)cc1N | 3 | / | / | / | /
COc1ccc(S(=O)(=O)Nc2ccc(O)c3ccccc23)cc1 | 19 | 16 | -1 | 1 | 4
CCOc1ccc(-c2cn3ccccc3n2)cc1 | 84* | 91* | 97* | 0 | 89*
O=C(O)c1ccc(NC2=C(Cl)C(=O)c3ccccc3C2=O)cc1 | 22 | 25 | / | / | /
C/C(=N/NC(=O)c1cc(C2CC2)[nH]n1)c1cccs1 | 67* | 60* | 84* | 0.2 | 50
CC[C@@]1(O)C(=O)OCc2c1cc1n(c2=O)Cc2cc3c(N)cccc3nc2-1 | 15 | 32 | / | / | 32
O=C(/C=C/c1ccc(Cl)cc1Cl)Nc1cccc(S(=O)(=O)NC2=NCCC2)c1 | 91* | 87* | 96* | 0 | 88*
CC(C)(C)OC(=O)NCc1ccc(NC(=O)c2nc[nH]c2C(=O)NCCCCCCNC(=O)c2[nH]cnc2C(=O)Nc2ccc(CNC(=O)OC(C)(C)C)cc2)cc1 | 36 | / | / | / | /
Cc1sc(=NC(=O)c2ccco2)n(C)c1-c1ccccc1 | 78* | 76* | 91* | 0.1 | 74*

Screening data: PubChem, Sanford-Burnham Center for Chemical Genomics
